Assay results taken from ChEMBL document CHEMBL1136968, “Structurally simple inhibitors of lanosterol 14alpha-demethylase are efficacious in a rodent model of acute Chagas disease” (J Med Chem, 2009).

Columns and labels:
Trypanosoma cruzi = assay: Antitrypanosomal activity against Trypanosoma cruzi Tulahuen amastigotes in mouse 3T3 cells by beta-galactosidase reporter gene assay; assay type: functional, organism-based; conditions: NIH3T3
In short: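 Tulahuen strain (TCII lineage) grown as intracellular amastigotes in murine 3T3 fibroblasts in 96-well plates. EC50 determined from triplicate screens. Standard errors within assays stayed below 15%.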

[1] = Toxicity against mouse 3T3 cells by resazurin assay; assay type: cell-based; conditions: NIH3T3 cells
In short: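 Murine 3T3 fibroblasts screened separately from the parasites. Host-cell growth was quantified by resazurin read-out and EC50 determined.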

Row | Structure (SMILES) | EC50 (Trypanosoma cruzi) | EC50 [1]
1 | COC(=O)c1ccc(NCc2cncn2Cc2ccc([N+](=O)[O-])cc2)cc1-c1ccccc1 | 100 nM | > 10000 nM
2 | CC(C)c1cccc(NCc2cncn2Cc2ccccc2)c1 | > 1000 nM | > 1000 nM
3 | COC(=O)c1ccc(NCc2cncn2Cc2ccccc2C)cc1-c1ccccc1 | 1000 nM | 10000 nM
4 | Cc1ccccc1-c1cccc(NCc2cncn2Cc2ccccc2)c1 | 230 nM | > 1000 nM
5 | c1ccc(-c2ccc(Cn3cncc3CNc3ccc(-c4ccccc4)cc3)cc2)cc1 | 200 nM | > 10000 nM
6 | Clc1ccc(Cn2cncc2CNc2ccc(-c3nc4ccccc4s3)c(-c3ccccc3)c2)cc1 | 250 nM | > 1000 nM
7 | c1ccc(Cn2cncc2CNc2cccc(-c3ccccc3)c2)cc1 | 360 nM | > 750 nM
8 | Cc1cccc(-c2cccc(NCc3cncn3Cc3ccccc3)c2)c1 | 550 nM | > 1000 nM
9 | COC(=O)c1ccc(NCc2cncn2Cc2ccccc2Cl)cc1-c1ccccc1 | 100 nM | 10000 nM
10 | c1ccc(-c2ccc(Cn3cncc3CNc3ccc(-c4cc5ccccc5o4)c(-c4ccccc4)c3)cc2)cc1 | 40 nM | > 10000 nM
11 | COC(=O)c1ccc(NCc2cncn2Cc2ccc(-c3ccccc3)cc2)cc1 | 80 nM | > 10000 nM
12 | COC(=O)c1ccc(NCc2cncn2Cc2cccc(C#N)c2)cc1-c1ccccc1 | 100 nM | > 10000 nM
13 | c1ccc(-c2ccc(Cn3cncc3CNc3ccc(-c4nc5ccccc5o4)c(-c4ccccc4)c3)cc2)cc1 | 100 nM | > 10000 nM
14 | CC(C)c1ccc(Cn2cncc2CNc2ccc(-c3nc4ccccc4s3)c(-c3ccccc3)c2)cc1 | 540 nM | > 1000 nM
15 | CS(=O)(=O)c1ccc(Cn2cncc2CNc2ccc(-c3nc4ccccc4s3)c(-c3ccccc3)c2)cc1 | > 1000 nM | > 1000 nM
16 | COC(=O)c1ccc(NCc2cncn2Cc2ccccc2[N+](=O)[O-])cc1-c1ccccc1 | 100 nM | 10000 nM
17 | Cc1ccccc1-c1cc(NCc2cncn2Cc2ccc(-c3ccccc3)cc2)ccc1-c1nc2ccccc2s1 | 31 nM | > 1000 nM
18 | c1ccc(-c2ccc(Cn3cncc3CNc3ccc(-c4ccc[nH]4)c(-c4ccccc4)c3)cc2)cc1 | 100 nM | > 10000 nM
19 | COC(=O)c1ccc(NCc2cncn2Cc2ccc(C#N)cc2)cc1-c1ccccc1 | 25 nM | > 10000 nM
20 | O=[N+]([O-])c1ccc(Cn2cncc2CNc2cccc(-c3ccccc3)c2)cc1 | 100 nM | 10000 nM
21 | Cc1cccc(-c2cccc(NCc3cncn3Cc3ccccc3)c2)c1C | 260 nM | > 1000 nM
22 | c1ccc(-c2ccc(Cn3cncc3CNc3ccc(-c4ccccc4)c(-c4ccccc4)c3)cc2)cc1 | 80 nM | > 10000 nM
23 | CCC(=O)c1ccc(NCc2cncn2Cc2ccc(-c3ccccc3)cc2)cc1-c1ccccc1 | 40 nM | > 10000 nM

Row | Structure (SMILES) | EC50 (Trypanosoma cruzi) | EC50 [1]
24 | COC(=O)c1ccc(NCc2cncn2Cc2cccc([N+](=O)[O-])c2)cc1-c1ccccc1 | 30 nM | > 10000 nM
25 | CCCC(=O)c1ccc(NCc2cncn2Cc2ccc(-c3ccccc3)cc2)cc1-c1ccccc1 | 40 nM | > 10000 nM
26 | COC(=O)c1ccc(NCc2cncn2Cc2ccccc2C#N)cc1-c1ccccc1 | 200 nM | 25000 nM
27 | COC(=O)c1ccc(NCc2cncn2Cc2ccccc2)cc1-c1ccccc1 | 80 nM | > 1000 nM
28 | c1ccc(-c2ccc(Cn3cncc3CNc3ccccc3-c3ccccc3)cc2)cc1 | 80 nM | > 10000 nM
29 | Cc1cccc(-c2cc(NCc3cncn3Cc3ccc(-c4ccccc4)cc3)ccc2-c2nc3ccccc3s2)c1C | 64 nM | > 1000 nM
30 | COC(=O)c1ccc(NCc2cncn2Cc2ccc(OC)cc2)cc1-c1ccccc1 | 25 nM | –
31 | COC(=O)c1ccc(NCc2cncn2Cc2cccc(C(C)(C)C)c2)cc1-c1ccccc1 | 475 nM | > 1000 nM
32 | CC(C)OC(=O)c1ccc(NCc2cncn2Cc2ccc(-c3ccccc3)cc2)cc1-c1ccccc1 | 50 nM | > 10000 nM
33 | c1ccc(Cn2cncc2CNc2cccc(-c3ccncc3)c2)cc1 | 510 nM | > 1000 nM
34 | COC(=O)c1ccc(NCc2cncn2Cc2ccc(N)cc2)cc1-c1ccccc1 | 250 nM | > 10000 nM
35 | Cc1ccccc1-c1ccc(Cn2cncc2CNc2ccc(-c3nc4ccccc4s3)c(-c3ccccc3)c2)cc1 | 120 nM | > 1000 nM
36 | c1ccc(Cn2cncc2CNc2cccc(-c3cccnc3)c2)cc1 | 600 nM | > 1000 nM
37 | Clc1ccc(Cn2cncc2CNc2cccc(-c3ccccc3)c2)cc1 | 80 nM | 10000 nM
38 | COC(=O)c1ccc(NCc2cncn2Cc2cccc(F)c2)cc1-c1ccccc1 | 150 nM | > 1000 nM
39 | Cc1ccc(Cn2cncc2CNc2cccc(-c3ccccc3)c2)cc1 | 100 nM | 10000 nM
40 | Fc1ccc(Cn2cncc2CNc2ccc(-c3nc4ccccc4s3)c(-c3ccccc3)c2)c(F)c1 | 420 nM | > 1000 nM
41 | c1ccc(-c2ccc(Cn3cncc3CNc3ccc(-c4onc5ccccc45)c(-c4ccccc4)c3)cc2)cc1 | 50 nM | > 10000 nM
42 | CCc1ccc(Cn2cncc2CNc2ccc(-c3nc4ccccc4s3)c(-c3ccccc3)c2)cc1 | 110 nM | > 1000 nM
43 | COC(=O)c1ccc(NCc2cncn2Cc2ccccc2Br)cc1-c1ccccc1 | 100 nM | 10000 nM
44 | COC(=O)c1ccc(NCc2cncn2Cc2cccc(N)c2)cc1-c1ccccc1 | 130 nM | > 10000 nM
45 | CC(=O)c1ccc(NCc2cncn2Cc2ccc(-c3ccccc3)cc2)cc1-c1ccccc1 | 40 nM | > 10000 nM

Stronger by EC50 (Trypanosoma cruzi), values ahead:

Row | EC50 (Trypanosoma cruzi) | Structure (SMILES) | EC50 [1]
46 | 10 nM | O=C(OC1CCCCC1)c1ccc(NCc2cncn2Cc2ccc(-c3ccccc3)cc2)cc1-c1ccccc1 | > 10000 nM
47 | 0.5 nM | COC(=O)c1ccc(NCc2cncn2Cc2ccc(-c3ccccc3)cc2)cc1-c1ccccc1 | > 1000 nM
48 | 9.3 nM | CN(C)C(=O)c1ccc(NCc2cncn2Cc2ccc(-c3ccccc3)cc2)cc1-c1ccccc1 | > 1000 nM
49 | 1.3 nM | N#Cc1ccc(NCc2cncn2Cc2ccc(-c3ccccc3)cc2)cc1-c1ccccc1 | > 1000 nM
50 | 5 nM | COC(=O)c1ccc(NCc2cncn2Cc2ccccc2N)cc1-c1ccccc1 | 25000 nM
51 | 5 nM | COC(=O)c1ccc(NCc2cncn2Cc2ccc(C)cc2)cc1-c1ccccc1 | 50000 nM
52 | 23 nM | c1ccc(-c2ccc(Cn3cncc3CNc3ccc(N4CCCCC4)c(-c4ccccc4)c3)cc2)cc1 | > 1000 nM
53 | 10 nM | c1ccc(-c2ccc(Cn3cncc3CNc3cccc(-c4ccccc4)c3)cc2)cc1 | 10000 nM
54 | 20 nM | COC(=O)c1ccc(NCc2cncn2Cc2ccc(Br)cc2)cc1-c1ccccc1 | > 10000 nM
55 | 20 nM | CN(C)c1ccc(NCc2cncn2Cc2ccc(-c3ccccc3)cc2)cc1-c1ccccc1 | > 1000 nM
56 | 22 nM | c1ccc(-c2ccc(Cn3cncc3CNc3ccc(N4CCCC4)c(-c4ccccc4)c3)cc2)cc1 | > 1000 nM
57 | 9 nM | c1ccc(-c2ccc(Cn3cncc3CNc3ccc(-c4cncs4)c(-c4ccccc4)c3)cc2)cc1 | > 1000 nM
58 | 20 nM | COC(=O)c1ccc(NCc2cncn2Cc2cccc(Br)c2)cc1-c1ccccc1 | > 10000 nM
59 | 0.8 nM | COc1ccc(NCc2cncn2Cc2ccc(-c3ccccc3)cc2N)cc1-c1ccccc1 | > 1000 nM
60 | 1.5 nM | N#Cc1ccc(NCc2cncn2Cc2ccc(-c3ccccc3)cc2N)cc1-c1ccccc1 | > 1000 nM
61 | 20 nM | COC(=O)c1ccc(NCc2cncn2Cc2cccc(C)c2)cc1-c1ccccc1 | > 10000 nM
62 | 2.4 nM | CNC(=O)c1ccc(NCc2cncn2Cc2ccc(-c3ccccc3)cc2)cc1-c1ccccc1 | > 1000 nM
63 | 21 nM | COC(=O)c1ccc(NCc2cncn2Cc2ccc(F)cc2F)cc1-c1ccccc1 | > 1000 nM
64 | 10 nM | Nc1cc(-c2ccccc2)ccc1Cn1cncc1CNc1ccc(-c2cncs2)c(-c2ccccc2)c1 | > 1000 nM
65 | 10 nM | c1ccc(-c2ccc(Cn3cncc3CNc3ccc(-c4noc5ccccc45)c(-c4ccccc4)c3)cc2)cc1 | > 10000 nM
66 | 5 nM | COC(=O)c1ccc(NCc2cncn2Cc2ccc(Cl)cc2)cc1-c1ccccc1 | 25000 nM
67 | 6 nM | Clc1ccc(NCc2cncn2Cc2ccc(-c3ccccc3)cc2)cc1-c1ccccc1 | > 1000 nM
68 | 12 nM | CNC(=O)c1ccc(NCc2cncn2Cc2ccc(-c3ccccc3)cc2N)cc1-c1ccccc1 | > 1000 nM
69 | 20 nM | COC(=O)c1ccc(NCc2cncn2Cc2cccc(Cl)c2)cc1-c1ccccc1 | > 10000 nM
70 | 7 nM | COc1ccc(NCc2cncn2Cc2ccc(-c3ccccc3)cc2)cc1-c1ccccc1 | > 1000 nM
71 | 24 nM | O=C(c1ccc(NCc2cncn2Cc2ccc(-c3ccccc3)cc2)cc1-c1ccccc1)N1CCCCC1 | > 1000 nM
72 | 10 nM | CCOC(=O)c1ccc(NCc2cncn2Cc2ccc(-c3ccccc3)cc2)cc1-c1ccccc1 | > 10000 nM
